Data set [1] concerns primary cultured cortical neurons. The data set can be described thus: CCK-8 assay on neuronal cultures. Type of data set: cell-based, mouse. As to conditions: CCK-8, neuronal cultures treated with different dilutions of the probes for 24 h. (Formazan colour is commonly taken as a measure of viable cells.)
For data set [2], the system named is MHC-I molecules in ischemic brain. Kind of data set: In vivo and ex vivo NIRF imaging in photothrombotic stroke mice. More on the design: species or system mouse. In a few lines: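 Photothrombotic stroke in male C57BL/6 mice (6 weeks old), with brains illuminated 15 min and lesions confirmed by T2 MRI at 24 h. Cy5.5-labelled probe or scrambled control probe given i.v. via tail vein (10 nM, 200 μL PBS pH 7.4). Serial brain NIRF imaging 1–24 h (ex 675 nm, em 695 nm long pass). TBR taken as ischemic/contralateral hemisphere. Brain, heart, spleen, liver, kidney and lung then imaged ex vivo; n=6, mean±SEM.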

Consider one substance from article PMC5562219 (Theranostics, 2017).

For K(Cy5.5)ALYNFATM [Cy5.5-H2BP], in data set [1], the cytotoxicity to neurons entry is reported as “low cytotoxicity”. For the same substance, in data set [2] (24 h after injection of the probe, suggests excretion mainly via the kidney), the “ex vivo NIRF signal intensity in the kidney” value was “high signal intensity”. In addition, the “target background ratio (TBR), ischemic/contralateral hemisphere” value in data set [2] (24 h after probe administration, compared with Cy5.5-H2CP probe, n=6 per group) is reported as “significantly enhanced”. Besides, the “TBR values in brain versus other organs” value in data set [2] (ex vivo NIRF images, brain, heart, liver, spleen, lung, kidney, n=6) is reported as “significantly higher in the brain than in other organs”. Moreover, in data set [2] (photothrombosis model mice, tail vein injection, 10 nM, 200 μL in PBS pH 7.4), the “time of peak NIRF signal intensity post-injection” value is given as “approximately 8 h”.
